Most compounds without a hit are left out; they make up all but 1.9% or so of the library.
Xi reactivation: activators of X-chromosome reactivation in mouse fibroblasts; XiGFP mouse fibroblasts, % GFP-positive cells imaging, 3 d; cells co-treated with 5-aza-dC sensitizer; scaled so ellipticine positive control = 100%; activation, % at 7.58 µM; hit rate 0.055% among 360,000;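 active = mean normalized replicate activation at least 10% and every replicate at or above 10%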;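 note: 0% = median of on-plate neutral control wells and 100% = ellipticine 6 µM median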
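Material: XiGFP fibroblasts, SV40-immortalized. Buffer or medium: DMEM plus 5-aza-dC sensitizer. Compound: single concentration per compound, delivered by pin transfer. Times: 3 days compound exposure. Controls: ellipticine 6 µM.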
CFTR F508del cor: correctors of CFTR F508del function in bronchial epithelial cells; activity (quench increase), % at 7.58 µM; CFBE cells, YFP halide quenching; stimulated with forskolin plus potentiator P3; % fluorescence drop versus neutral controls; hit rate 0.36% among 350,000;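 active = mean added fluorescence quench of at least 8% versus neutral control, with both replicates also reaching 8%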;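 note: cells transiently co-express mutant CFTR-F508del with the halide-sensitive YFP; corrector assay measuring rescue of mutant channel to the surface after 24 h compound exposure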
PGC1a acetyl inh: modulators of PGC1a acetylation | hit rate 0.17% among 350,000 | inhibition, % at 15.6 µM | U2OS PGC1a acetylation, AlphaScreen anti-acetyl-lysine; with virally co-expressed GCN5 acetyltransferase;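 active = every replicate shows inhibition of at least 40%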;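 note: 0% = neutral control wells and 100% = positive control wells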
Cneo AK release: Cryptococcus neoformans lysis via adenylate kinase release | C. neoformans lysis, adenylate kinase release luminescence, 4 h; normalised: neutral wells 0, clomiphene wells 100 | lysis activity, % at 15 µM | hit rate 0.2% among 360,000;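 active = mean lysis activity across replicates of at least 80%, whatever share of replicates individually reach that level; inactive = mean lysis activity below 80%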
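Material: C. neoformans cells | Amount: Yeast cell density of 5 × 10^6 cells/mL | Medium: Fresh YPD growth medium | Dosing: Single dose | Times: Static 4 h at 37 °C with compound, 1 h detection | Detection: AK luminescence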
DENV2 CPE rescue: inhibitors of DENV2 cytopathic effect; AID 651640; DENV2-infected cells, cytopathic effect rescue, plate reader; hit rate 1.7% among 350,000; CPE inhibition, % at 9.99 µM; in the data active = CPE inhibition above about 20%, passing the limit was not always enough; tested in BHK-21 cells;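 note: 0% = median of neutral control wells and 100% = median of positive control wells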
FN deposit inh: fibronectin deposition inhibition; AH1F fibroblasts, Alexa488-fibronectin deposition fluorescence, overnight; inhibition, % at 12.6 µM; hit rate 0.086% among 350,000; AID 743247;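 active = mean inhibition across replicates of 30% or more, regardless of how many single replicates reach that level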;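 note: positive control wells lacked labelled fibronectin entirely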
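Material: AH1F fibroblasts assembling fluorescent fibronectin matrix; amount: 10000 AH1F cells/well; medium: DMEM, 2% serum; reagent: Alexa488-fibronectin, 24 nM final in well; dosing: single compound dose, delivered by pin transfer; incubation: 1 h adhesion, overnight exposure; detection: fluorescence after three HBSS washes, excitation 485 nm, emission 525 nm; measure: fibronectin deposition inhibition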
Numbers without * were called inactive; ? = inconclusive; · = no result shown; ! = not active in a repeat.

SMILES	Xi reactivation	CFTR F508del cor	PGC1a acetyl inh	Cneo AK release	DENV2 CPE rescue	FN deposit inh
Cc1ccc(OCC(=O)NC2CCSc3ccccc32)cc1 (configuration not stated)	-0.1	-0.6	·	-1.1	25.8*	-0.8
CCCCOP(=O)(c1ccc(N(C)C)cc1)C(O)c1cc(OC)c(OC)c(OC)c1 (configuration not stated)	0.0	-1.8	-5.9	-4.2	17.6	-5.9
Cc1ccccc1-c1ccc(C2[C@@H]3CN(C(=O)C4CC4)C[C@H]2N3)cc1 (some centres not stated)	0.2	-1.1	-6.0	·	27.2*!	17.4
O=C(CCN1CCCCC1)NCC[C@H]1CC[C@H](NC(=O)c2ccc(F)cc2)[C@H](CO)O1	0.1	0.2	2.1	3.7	-0.1	7.0
COCC(=O)Nc1ccc2c(c1)OC[C@@H](C)N(Cc1cc(F)ccc1F)C[C@@H](C)[C@@H](OC)CN(C)C2=O	0.4	1.2	2.2	3.9	30.8*	4.3
CCN(c1ccccc1)S(=O)(=O)c1ccc(C(=O)N2CCOCC2)cc1	0.1	-2.2	0.1	0.9	-1.8	-1.9
Cc1noc(C)c1S(=O)(=O)N(C)C[C@@H]1Oc2ccc(NS(=O)(=O)c3cccs3)cc2CC(=O)N([C@H](C)CO)C[C@H]1C	0.3	0.4	0.6	-1.0	1.9	·
CCCNC(=O)N1[C@H](CO)[C@@H](c2ccc(C3=CCCC3)cc2)[C@@H]1CN(C)C(C)=O	0.0	8.1*	-10.4	87.3*	-4.6	10.3
COC(=O)c1cc2c(=O)c3ccccc3oc2nc1/C=C/N(C)C	1.3	28.1*	19.6	-0.6	-1.9	-5.9
O=C(c1ccc2c(c1)OCO2)N1CCCCN2[C@H](C1)[C@@H](c1ccc(-c3ccccc3)cc1)[C@@H]2CO	0.1	-1.8	-5.6	5.5	13.4	·
c1ccc2[nH]c(SCc3cn4cccnc4n3)nc2c1	0.0	·	·	·	·	31.2*
CN(C)C(=O)[C@H]1[C@H](CO)[C@H]2Cn3c(cccc3=O)[C@H]2N1C(=O)NC1CCCC1	-0.1	0.1	-0.4	·	1.1	·
O=C(Cc1cccnc1)N[C@H]1CC[C@@H](CCn2cc(Cc3ccccc3)nn2)O[C@H]1CO	0.4	1.8	3.1	-0.8	88.5*	·
COc1ccc(CN(C)C[C@@H]2Oc3c(NC(=O)Nc4ccc(C(F)(F)F)cc4)cccc3C(=O)N([C@H](C)CO)C[C@H]2C)cc1	-0.4	4.5	0.9	1.1	4.1	·
COc1ccccc1C#Cc1cnc2c(c1)C(=O)N([C@@H](C)CO)C[C@@H](C)[C@H](CN(C)C(=O)CC1CC1)O2	0.1	-1.5	-10.9	4.1	4.1	-4.6
N#CC(C#N)=C1C=CC=CN1/C(=C\c1ccco1)C(=O)c1ccc(Cl)cc1	7.6	-9.5	·	·	-3.6	36.4*
CCC(=O)Nc1ccc2c(c1)C(=O)N(C)C[C@H](OC)[C@@H](C)CN(C(=O)C1CCC1)[C@@H](C)CO2	0.2	0.4	-5.8	-1.3	6.8	-11.2
CCCN1C[C@@H](C)[C@@H](OC)CN(C)C(=O)c2ccc(NC(=O)c3cnccn3)cc2OC[C@@H]1C	0.2	-1.2	-4.8	-3.8	22.1*	-0.4
Cc1ccc(NC(=S)NC(=O)C2CCCC2)cc1C	0.0	-2.0	1.6	39.3	-0.8	-6.2
Nc1nc(Cl)nc2c1ncn2C1OC(CO)C(O)C1O (configuration not stated)	·	7.4	-6.3	-1.6	0.6	·
C[C@@H]1CCCCO[C@@H](CN(C)C(=O)Nc2cccc3ccccc23)[C@@H](C)CN([C@@H](C)CO)C(=O)c2cc(NC(=O)NC3CCCCC3)ccc2O1	0.3	-0.9	5.5	48.7	7.0	1.5
CC(C)C[C@H]1CNC(=S)N1C[C@H]1CCCN1C[C@H](CC(C)C)N1C[C@H](Cc2ccc(O)cc2)N(CCc2ccccc2)C1=S	-0.1	-1.9	7.3	0.9	39.1*	·
COc1ccc2c3c([nH]c2c1)[C@H](CO)N(C(=O)Nc1ccc(F)cc1)CC31CCN(S(=O)(=O)c2ccccc2)CC1	0.1	8.8*	-0.4	·	?	·
Cn1c(C(=O)N2CCOCC2)cc2c(=O)n3ccccc3nc21	0.0	0.6	·	-1.1	14.2	-3.4
CCCNC(=O)N1CC2(CCN(C)CC2)c2c([nH]c3cc(OC)ccc23)[C@@H]1CO	0.0	-2.3	-3.3	·	0.7	·
SMILES	Xi reactivation	CFTR F508del cor	PGC1a acetyl inh	Cneo AK release	DENV2 CPE rescue	FN deposit inh
COC(=O)Cc1c(O)ccn(Cc2ccc(Cl)c(Cl)c2)c1=O	-0.1	14.4*	4.1	·	5.0	5.3
O=C(Nc1ccccc1F)N1C[C@H]2[C@@H](c3ccccc31)[C@H](CO)N2C(=O)Nc1ccccc1	0.2	1.6	0.2	1.4	5.4	·
CCCN1C[C@H](C)[C@H](OC)CN(C)C(=O)c2ccc(NC(=O)c3cnccn3)cc2OC[C@@H]1C	0.5	1.0	-9.1	-3.6	-1.2	2.3
CCOc1ccc(C(=O)NCC(c2ccco2)N2CCOCC2)cc1 (configuration not stated)	0.1	0.1	·	0.3	26.0*	-1.5
COc1cc(/C=C(\NC(C)=O)C(=O)Nc2ccccc2C)ccc1OC(C)=O	0.0	0.6	·	-4.0	20.7*	9.0
CO[C@H]1CN(C)C(=O)c2ccc(NC(C)=O)cc2OC[C@@H](C)N(C(=O)C2CCOCC2)C[C@@H]1C	-0.2	-2.9	-2.0	-0.2	-2.4	-1.3
c1ccc(-c2cnnc(SCc3cn4cccnc4n3)n2)cc1	·	·	11.3	·	·	·
C[C@@H]1CN([C@H](C)CO)C(=O)c2cccc(NS(=O)(=O)c3cn(C)cn3)c2O[C@H]1CN(C)C(=O)Nc1ccc(F)cc1	0.2	4.7	-1.5	-55.3	71.5*	0.3
COc1ccc2c3c([nH]c2c1)[C@H](CO)N(C(=O)Nc1ccc(F)cc1)CC31CCN(C(=O)Nc2ccccc2)CC1	0.3	-1.2	-8.4	·	21.0*	·
Cc1ccc(S(=O)(=O)N(C)C[C@H]2OCCCC[C@@H](C)Oc3ccc(NC(=O)Nc4ccc(C(F)(F)F)cc4)cc3C(=O)N([C@H](C)CO)C[C@@H]2C)cc1	0.2	2.5	1.8	4.3	66.5*	-15.7

Screens: PubChem BioAssay, Broad Institute
